Assay results published in publication PMC6720533 (Biomolecules & Therapeutics, 2019).

How the values were obtained:
RS4;11 cells = experiment: Proliferation, viable cell count by trypan blue exclusion; format: cell-based, human
Outline: (§1)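 Human B-ALL (SEM, RS4;11) and T-ALL (Jurkat, CEM) lines were grown with 10% heat-inactivated FBS and penicillin/streptomycin at 37°C, 5% CO2. Cells took test compound at 0.1–5.0 μM (methods: 0.5–5.0 μM) or DMSO for up to 72 h. Viable cells were counted by trypan blue exclusion and expressed relative to control (100%). IC50 came from three separate experiments, each in triplicate.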

CEM cells = experiment: as above; format: cell-based, human; settings: 72 h
Outline: as §1

cleaved caspase 3 = experiment: Western blot, RS4; format: cell-based, human; settings: RS4;11, 2.5 μM and 5.0 μM, 48 h
Outline: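 SEM and RS4;11 cells were exposed to 2.5 or 5.0 μM test compound, or DMSO, for 48 h. Lysates of 1–5×10^6 cells were made in RIPA buffer with sonication. Cleaved caspase 3 was detected by western blot on PVDF with near-infrared imaging, using GAPDH as loading control.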

pAKT = experiment: Western blot, SEM cells; format: cell-based, human; settings: 2.5 μM or 5.0 μM, 48 h
Outline: (§2)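 SEM or RS4;11 cells took DMSO, 2.5 or 5.0 μM test compound for 48 h. Cells (1–5×10^6) were lysed in RIPA buffer with sonication, run on SDS gels, blotted to PVDF and imaged by near-infrared fluorescence. Bands were normalised to GAPDH, and the phospho/total protein ratio was set relative to DMSO control (=1).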

pERK = experiment: Western blot, RS4; format: cell-based, human; settings: RS4;11, 2.5 μM or 5.0 μM, 48 h
Outline: as §2

AMPKα1 = AMPKα1 (Homo sapiens, UniProt Q13131); experiment: Kinase activity screening; format: biochemical; settings: FX-9 at 2.5 μM, ATP at Km (45 μM)
Outline: (§3)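 Radiometric substrate-phosphorylation screen covering a panel of 58 human kinases run by a contract service. […] Activity is given as a percentage of mean activity in positive control samples (100%). Values <30% were scored strong hits, 30–70% partial hits and >70% no hit.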

ASK1 = ASK1 (Homo sapiens, UniProt Q99683); experiment: Kinase activity screening; format: biochemical; settings: FX-9 at 2.5 μM, ATP at Km (200 μM)
Outline: as §3

Aurora-A = Aurora-A (Homo sapiens, UniProt O14965); experiment: Kinase activity screening; format: biochemical; settings: FX-9 at 2.5 μM, ATP at Km (15 μM)
Chain of Aurora-A (O14965 whole entry): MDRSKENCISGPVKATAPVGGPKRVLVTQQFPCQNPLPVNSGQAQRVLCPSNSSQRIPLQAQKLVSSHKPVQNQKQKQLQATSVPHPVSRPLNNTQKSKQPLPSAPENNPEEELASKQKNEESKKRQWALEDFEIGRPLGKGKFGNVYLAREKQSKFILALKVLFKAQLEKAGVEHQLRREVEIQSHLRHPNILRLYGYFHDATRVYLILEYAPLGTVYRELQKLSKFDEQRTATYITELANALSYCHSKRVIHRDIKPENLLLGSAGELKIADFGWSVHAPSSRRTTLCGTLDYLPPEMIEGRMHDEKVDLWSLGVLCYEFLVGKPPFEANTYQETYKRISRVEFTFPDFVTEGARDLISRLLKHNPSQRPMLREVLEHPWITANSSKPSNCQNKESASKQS
Outline: as §3

CDK1/cyclinB = CDK1/cyclinB (Homo sapiens, UniProt P06493); experiment: Kinase activity screening; format: biochemical; settings: FX-9 at 2.5 μM, ATP at Km (45 μM)
Chain of CDK1/cyclinB (P06493 whole entry): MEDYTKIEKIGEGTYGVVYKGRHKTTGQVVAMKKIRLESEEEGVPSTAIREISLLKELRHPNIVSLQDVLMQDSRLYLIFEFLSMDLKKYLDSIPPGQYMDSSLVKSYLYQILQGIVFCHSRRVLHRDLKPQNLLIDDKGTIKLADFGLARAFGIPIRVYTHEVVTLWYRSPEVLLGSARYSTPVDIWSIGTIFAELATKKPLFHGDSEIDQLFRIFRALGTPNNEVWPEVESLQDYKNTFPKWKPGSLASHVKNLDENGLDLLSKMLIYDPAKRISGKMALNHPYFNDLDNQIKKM
Chain of CDK1/cyclinB (P14635 whole entry, further chain): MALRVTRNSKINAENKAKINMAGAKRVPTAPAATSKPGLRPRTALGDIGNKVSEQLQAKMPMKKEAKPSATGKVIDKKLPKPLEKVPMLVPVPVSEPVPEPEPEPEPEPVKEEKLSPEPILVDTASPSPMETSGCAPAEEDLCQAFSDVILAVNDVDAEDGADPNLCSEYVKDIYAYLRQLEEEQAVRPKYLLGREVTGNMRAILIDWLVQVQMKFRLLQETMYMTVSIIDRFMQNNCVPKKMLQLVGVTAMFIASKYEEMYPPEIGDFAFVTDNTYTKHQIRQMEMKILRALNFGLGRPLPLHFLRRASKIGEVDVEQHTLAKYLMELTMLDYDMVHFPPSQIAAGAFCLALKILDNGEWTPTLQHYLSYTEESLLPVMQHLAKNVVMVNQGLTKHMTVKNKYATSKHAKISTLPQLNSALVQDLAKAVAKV
Outline: as §3

CHK1 = CHK1 (Homo sapiens, UniProt O14757); experiment: Kinase activity screening; format: biochemical; settings: FX-9 at 2.5 μM, ATP at Km (90 μM)
Chain of CHK1 (O14757 whole entry): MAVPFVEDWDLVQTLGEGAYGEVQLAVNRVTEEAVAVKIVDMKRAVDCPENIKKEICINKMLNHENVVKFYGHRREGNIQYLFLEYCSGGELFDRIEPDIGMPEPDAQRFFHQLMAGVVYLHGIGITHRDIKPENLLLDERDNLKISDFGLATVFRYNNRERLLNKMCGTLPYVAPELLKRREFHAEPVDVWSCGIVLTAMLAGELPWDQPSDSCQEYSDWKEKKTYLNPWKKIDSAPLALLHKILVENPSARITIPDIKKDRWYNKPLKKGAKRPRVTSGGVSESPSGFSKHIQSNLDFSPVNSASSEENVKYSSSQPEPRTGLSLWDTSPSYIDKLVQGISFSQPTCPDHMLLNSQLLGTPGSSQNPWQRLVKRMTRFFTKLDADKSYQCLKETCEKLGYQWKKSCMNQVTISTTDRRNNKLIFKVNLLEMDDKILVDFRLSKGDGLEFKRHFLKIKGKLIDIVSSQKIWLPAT
Outline: as §3

CK2α2 = CK2α2 (Homo sapiens, UniProt P19784); experiment: Kinase activity screening; format: biochemical; settings: FX-9 at 2.5 μM, ATP at Km (10 μM)
Chain of CK2α2 (P19784 whole entry): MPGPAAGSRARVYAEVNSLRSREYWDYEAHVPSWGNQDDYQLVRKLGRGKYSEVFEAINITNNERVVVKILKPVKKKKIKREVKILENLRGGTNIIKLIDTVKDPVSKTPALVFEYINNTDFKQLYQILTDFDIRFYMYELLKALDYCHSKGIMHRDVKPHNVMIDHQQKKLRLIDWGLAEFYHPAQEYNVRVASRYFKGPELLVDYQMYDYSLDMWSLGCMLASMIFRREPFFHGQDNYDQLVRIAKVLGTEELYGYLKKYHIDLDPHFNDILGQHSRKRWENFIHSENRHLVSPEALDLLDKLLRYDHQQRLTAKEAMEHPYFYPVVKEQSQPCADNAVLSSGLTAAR
Outline: as §3

c-RAF = c-RAF (Homo sapiens, UniProt P04049); experiment: Kinase activity screening; format: biochemical; settings: FX-9 at 2.5 μM, ATP at Km (120 μM)
Outline: (§4)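 Radiometric kinase-panel screen of 58 human kinases, measuring substrate phosphorylation. […] Activity is given as % of the mean positive-control kinase activity (100%). Below 30% counts as a strong hit, 30–70% as a partial hit, and above 70% as no hit.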

DRAK1 = DRAK1 (Homo sapiens, UniProt Q9UEE5); experiment: Kinase activity screening; format: biochemical; settings: FX-9 at 2.5 μM, ATP at Km (10 μM)
Outline: as §3

eEF-2K = eEF-2K (Homo sapiens, UniProt O00418); experiment: Kinase activity screening; format: biochemical; settings: FX-9 at 2.5 μM, ATP at Km (15 μM)
Chain of eEF-2K (O00418 whole entry): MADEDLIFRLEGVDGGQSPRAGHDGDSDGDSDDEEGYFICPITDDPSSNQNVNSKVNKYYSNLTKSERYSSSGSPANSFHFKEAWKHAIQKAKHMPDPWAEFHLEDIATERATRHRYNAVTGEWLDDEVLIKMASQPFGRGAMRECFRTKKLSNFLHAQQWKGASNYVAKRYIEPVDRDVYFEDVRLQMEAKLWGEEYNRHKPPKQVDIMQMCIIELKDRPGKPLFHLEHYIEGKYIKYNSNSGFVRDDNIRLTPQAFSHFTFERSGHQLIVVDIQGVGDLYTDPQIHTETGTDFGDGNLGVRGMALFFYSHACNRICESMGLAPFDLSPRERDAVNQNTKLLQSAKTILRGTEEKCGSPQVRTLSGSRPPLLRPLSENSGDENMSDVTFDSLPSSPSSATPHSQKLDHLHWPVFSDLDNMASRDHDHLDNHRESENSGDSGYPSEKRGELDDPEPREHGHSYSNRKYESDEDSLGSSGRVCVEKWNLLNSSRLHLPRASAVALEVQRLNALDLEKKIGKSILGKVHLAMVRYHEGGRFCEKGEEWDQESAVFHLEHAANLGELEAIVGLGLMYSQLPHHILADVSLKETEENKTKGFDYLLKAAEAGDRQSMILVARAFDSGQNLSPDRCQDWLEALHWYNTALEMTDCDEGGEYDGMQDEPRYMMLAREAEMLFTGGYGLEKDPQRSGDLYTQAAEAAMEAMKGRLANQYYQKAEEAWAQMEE
Outline: as §4

EGFR = EGFR (Homo sapiens, UniProt P00533); experiment: Kinase activity screening; format: biochemical; settings: FX-9 at 2.5 μM, ATP at Km (10 μM)
Outline: as §3

IGF-1R = IGF-1R (Homo sapiens, UniProt P08069); experiment: Kinase activity screening; format: biochemical; settings: FX-9 at 2.5 μM, ATP at Km (200 μM)
Outline: as §3

IKKα = IKKα (Homo sapiens, UniProt O15111); experiment: Kinase activity screening; format: biochemical; settings: FX-9 at 2.5 μM, ATP at Km (10 μM)
Chain of IKKα (O15111 whole entry): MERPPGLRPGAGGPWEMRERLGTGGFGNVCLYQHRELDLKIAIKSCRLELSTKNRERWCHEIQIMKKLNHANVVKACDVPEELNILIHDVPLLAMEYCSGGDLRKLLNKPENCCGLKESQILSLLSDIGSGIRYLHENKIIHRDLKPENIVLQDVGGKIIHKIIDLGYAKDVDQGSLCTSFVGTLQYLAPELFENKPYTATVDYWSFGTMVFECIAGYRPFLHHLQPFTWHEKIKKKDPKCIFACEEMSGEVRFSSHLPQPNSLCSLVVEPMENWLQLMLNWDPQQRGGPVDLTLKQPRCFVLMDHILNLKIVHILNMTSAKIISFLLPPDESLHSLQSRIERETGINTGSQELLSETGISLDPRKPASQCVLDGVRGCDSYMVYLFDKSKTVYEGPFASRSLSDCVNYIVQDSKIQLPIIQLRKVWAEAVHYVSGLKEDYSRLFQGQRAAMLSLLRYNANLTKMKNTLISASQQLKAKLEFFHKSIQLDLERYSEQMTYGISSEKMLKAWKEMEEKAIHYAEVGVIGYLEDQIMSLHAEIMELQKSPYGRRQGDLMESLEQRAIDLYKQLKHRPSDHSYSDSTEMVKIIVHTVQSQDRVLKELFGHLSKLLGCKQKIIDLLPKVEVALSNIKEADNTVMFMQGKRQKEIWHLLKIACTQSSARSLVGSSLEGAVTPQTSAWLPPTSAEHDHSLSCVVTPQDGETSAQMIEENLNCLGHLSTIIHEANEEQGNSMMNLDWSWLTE
Outline: as §3

KDR = KDR (Homo sapiens, UniProt P35968); experiment: Kinase activity screening; format: biochemical; settings: FX-9 at 2.5 μM, ATP at Km (90 μM)
Outline: as §3

LOK = LOK (Homo sapiens, UniProt O94804); experiment: Kinase activity screening; format: biochemical; settings: FX-9 at 2.5 μM, ATP at Km (120 μM)
Outline: as §3

Lyn = Lyn (Homo sapiens, UniProt P07948); experiment: Kinase activity screening; format: biochemical; settings: FX-9 at 2.5 μM, ATP at Km (70 μM)
Outline: as §3

MSK2 = MSK2 (Homo sapiens, UniProt O75676); experiment: Kinase activity screening; format: biochemical; settings: FX-9 at 2.5 μM, ATP at Km (45 μM)
Outline: as §3

MST1 = MST1 (Homo sapiens, UniProt Q13043); experiment: Kinase activity screening; format: biochemical; settings: FX-9 at 2.5 μM, ATP at Km (90 μM)
Outline: as §3

NEK2 = NEK2 (Homo sapiens, UniProt P51955); experiment: Kinase activity screening; format: biochemical; settings: FX-9 at 2.5 μM, ATP at Km (120 μM)
Outline: as §3

p70S6K = p70S6K (Homo sapiens, UniProt P23443); experiment: Kinase activity screening; format: biochemical; settings: FX-9 at 2.5 μM, ATP at Km (15 μM)
Chain of p70S6K (P23443 whole entry): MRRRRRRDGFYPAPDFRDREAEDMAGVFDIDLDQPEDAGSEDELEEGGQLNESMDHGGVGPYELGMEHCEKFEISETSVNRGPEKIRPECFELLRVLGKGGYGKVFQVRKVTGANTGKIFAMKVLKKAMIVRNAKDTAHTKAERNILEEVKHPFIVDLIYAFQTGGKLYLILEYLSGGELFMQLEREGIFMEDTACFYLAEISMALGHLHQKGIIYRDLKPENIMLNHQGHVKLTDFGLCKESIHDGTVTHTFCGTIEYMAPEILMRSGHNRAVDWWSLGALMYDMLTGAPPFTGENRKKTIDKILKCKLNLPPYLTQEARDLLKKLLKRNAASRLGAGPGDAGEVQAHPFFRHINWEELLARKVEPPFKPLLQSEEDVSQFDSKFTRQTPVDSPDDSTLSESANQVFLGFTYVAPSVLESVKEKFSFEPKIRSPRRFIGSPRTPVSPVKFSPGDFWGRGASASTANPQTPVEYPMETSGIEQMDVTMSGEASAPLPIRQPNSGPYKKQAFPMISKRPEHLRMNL
Outline: as §4

PAK2 = PAK2 (Homo sapiens, UniProt Q13177); experiment: Kinase activity screening; format: biochemical; settings: FX-9 at 2.5 μM, ATP at Km (90 μM)
Outline: as §3

PKA = PKA (Homo sapiens, UniProt P17612); experiment: Kinase activity screening; format: biochemical; settings: FX-9 at 2.5 μM, ATP at Km (10 μM)
Outline: as §3

PKBα = PKBα (Homo sapiens, UniProt P31749); experiment: Kinase activity screening; format: biochemical; settings: FX-9 at 2.5 μM, ATP at Km (155 μM)
Outline: as §3

Plk3 = Plk3 (Homo sapiens, UniProt Q9H4B4); experiment: Kinase activity screening; format: biochemical; settings: FX-9 at 2.5 μM, ATP at Km (70 μM)
Chain of Plk3 (Q9H4B4 whole entry): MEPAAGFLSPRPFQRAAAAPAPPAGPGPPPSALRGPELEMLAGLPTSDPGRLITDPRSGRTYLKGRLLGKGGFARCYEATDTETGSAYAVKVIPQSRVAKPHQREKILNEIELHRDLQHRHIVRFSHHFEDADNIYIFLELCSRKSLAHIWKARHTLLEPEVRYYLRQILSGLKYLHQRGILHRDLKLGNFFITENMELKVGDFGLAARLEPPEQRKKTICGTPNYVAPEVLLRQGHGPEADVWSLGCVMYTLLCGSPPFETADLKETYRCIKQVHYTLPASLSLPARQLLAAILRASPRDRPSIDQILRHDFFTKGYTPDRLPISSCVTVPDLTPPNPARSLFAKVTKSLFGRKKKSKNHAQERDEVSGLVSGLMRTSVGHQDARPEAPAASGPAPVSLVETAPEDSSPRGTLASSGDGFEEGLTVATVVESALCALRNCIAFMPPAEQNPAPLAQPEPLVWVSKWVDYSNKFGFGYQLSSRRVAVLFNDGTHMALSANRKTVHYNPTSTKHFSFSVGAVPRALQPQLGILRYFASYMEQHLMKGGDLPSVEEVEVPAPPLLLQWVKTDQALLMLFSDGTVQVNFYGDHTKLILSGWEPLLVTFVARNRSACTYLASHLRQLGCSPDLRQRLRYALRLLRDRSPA
Outline: as §4

SAPK2a = SAPK2a (Homo sapiens, UniProt Q16539); experiment: Kinase activity screening; format: biochemical; settings: FX-9 at 2.5 μM, ATP at Km (90 μM)
Chain of SAPK2a (Q16539 whole entry): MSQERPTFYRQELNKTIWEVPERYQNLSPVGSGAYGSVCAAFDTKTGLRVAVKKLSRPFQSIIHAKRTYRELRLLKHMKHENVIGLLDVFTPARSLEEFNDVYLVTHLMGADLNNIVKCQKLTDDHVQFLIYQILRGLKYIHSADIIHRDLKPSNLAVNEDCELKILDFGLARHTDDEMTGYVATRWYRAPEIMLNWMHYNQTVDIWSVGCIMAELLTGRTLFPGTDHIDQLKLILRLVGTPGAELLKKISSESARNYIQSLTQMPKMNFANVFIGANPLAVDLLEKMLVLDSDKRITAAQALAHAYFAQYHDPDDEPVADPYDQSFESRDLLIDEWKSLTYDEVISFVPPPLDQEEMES
Outline: as §4

B- and T-ALL cells = experiment: Proliferation, viable cell count by trypan blue exclusion; format: cell-based; settings: Homo sapiens, read-out: IC50 values against B- and T-ALL cells
Outline: as §1

IC50 (RS4;11 cells; Homo sapiens, RS4-11, 72 h, read-out: IC50 based on proliferation): 540 ± 20 nM
Kinase activity (% control) (AMPKα1): 98 % control
Kinase activity (% control) (ASK1): 101 % control
Kinase activity (% control) (Aurora-A): 92 % control
Kinase activity (% control) (CDK1/cyclinB): 97 % control
Kinase activity (% control) (CHK1): 94 % control
Kinase activity (% control) (CK2α2): 95 % control
Kinase activity (% control) (c-RAF): 92 % control
Kinase activity (% control) (DRAK1): 81 % control
Kinase activity (% control) (eEF-2K): 86 % control
Kinase activity (% control) (EGFR): 101 % control
Kinase activity (% control) (IGF-1R): 89 % control
Kinase activity (% control) (IKKα): 91 % control
Kinase activity (% control) (KDR): 83 % control
Kinase activity (% control) (LOK): 101 % control
Kinase activity (% control) (Lyn): 87 % control
Kinase activity (% control) (MSK2): 89 % control
Kinase activity (% control) (MST1): 87 % control
Kinase activity (% control) (NEK2): 106 % control
Kinase activity (% control) (p70S6K): 85 % control
Kinase activity (% control) (PAK2): 88 % control
Kinase activity (% control) (PKA): 92 % control
Kinase activity (% control) (PKBα): 98 % control
Kinase activity (% control) (Plk3): 99 % control
Kinase activity (% control) (SAPK2a): 98 % control
SMILES: Cc1ccc(-c2cc3ccccc3c(N)n2)cc1 [FX-9, 3-(p-Tolyl)isoquinolin-1-amine]
Proliferation compared to control cells (=100%) (RS4;11 cells; RS4;11, 0.5 μM, 72 h): 60.0%
Proliferation compared to control cells (100%) (CEM cells; CEM, 2.5 μM): 24.1%
IC50 (CEM cells; Homo sapiens, CCRF-CEM, read-out: IC50 based on proliferation): 1940 ± 30 nM
cleaved caspase 3 protein (western blot) (cleaved caspase 3): increased amount of cleaved caspase 3
pAKT level (western blot) (pAKT): reduced
pERK level (western blot) (pERK): dose dependent increase
IC50 (B- and T-ALL cells): 540 to 1940 nM
